Results reported in ChEMBL document CHEMBL1131251, “Inhibition of in vitro and in vivo HIV replication by a distamycin analogue that interferes with chemokine receptor function: a candidate for chemotherapeutic and microbicidal application” (J Med Chem, 1998).

Experiments:
Conditions in all cases: HEK293; concentration not given here
[1] = biological target: C-C chemokine receptor type 5 (Homo sapiens) (UniProt P51681); assay: The compound was tested for inhibition of Chemokine (MIP-1Beta) binding against C-C chemokine receptor type 5 transfected in HEK 293 cells; format: cell-based
C-C chemokine receptor type 5 (Homo sapiens), sequence (P51681 whole entry, looked up): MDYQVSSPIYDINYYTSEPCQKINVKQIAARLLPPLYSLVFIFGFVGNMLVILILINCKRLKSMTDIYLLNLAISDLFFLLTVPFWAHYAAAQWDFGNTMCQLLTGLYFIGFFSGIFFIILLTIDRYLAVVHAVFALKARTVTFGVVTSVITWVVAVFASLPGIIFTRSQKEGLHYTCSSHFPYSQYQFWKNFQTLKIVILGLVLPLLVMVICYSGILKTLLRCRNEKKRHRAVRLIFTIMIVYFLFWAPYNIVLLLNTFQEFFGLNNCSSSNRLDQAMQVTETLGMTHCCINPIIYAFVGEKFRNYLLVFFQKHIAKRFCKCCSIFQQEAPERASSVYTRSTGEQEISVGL
Procedure, shortened: (§1)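 CCR5 stably transfected HEK-293 cells at 1 × 10^6 cells/mL in RPMI 1640, 1% BSA, 5 mM HEPES pH 8.0. Constant radiolabeled chemokine (0.2 ng/assay) plus competitor at a single 200 μM concentration. Rotated 45 min at room temperature, spun through a 10% sucrose/PBS cushion, and cell-bound radioactivity gamma-counted. Inhibition measured against a drug-free control; triplicate, n ≥ 2.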

[2] = biological target: C-C chemokine receptor type 5 (Homo sapiens) (UniProt P51681); assay: The compound was tested for inhibition of Chemokine (RANTES) binding against C-C chemokine receptor type 5 transfected in HEK 293 cells; format: cell-based; procedure, shortened: as §1
[3] = biological target: C-C chemokine receptor type 5 (Homo sapiens) (UniProt P51681); assay: The compound was tested for inhibition of Chemokine (MIP-1Alpha) binding against C-C chemokine receptor type 5 transfected in HEK 293 cells; format: cell-based
Procedure, shortened: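 Competition binding in HEK-293 cells transfected with the named receptor, at 1 × 10^6 cells/mL in RPMI 1640 with 1% BSA and 5 mM HEPES pH 8.0. Cells were mixed with 0.2 ng/assay radiolabeled chemokine plus test compound at a single concentration of 200 μM, rotated 45 min at room temperature, then spun through a 10% sucrose/PBS cushion. Cell-bound radioactivity was gamma-counted; triplicates, n ≥ 2; t-test against a drug-free control.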

CXCR2 (Homo sapiens) [4] = assay: The compound was tested for inhibition of Chemokine r (IL-8) binding against CXCR2 transfected in HEK 293 cells
CXCR2 (Homo sapiens) [5] = assay: The compound was tested for inhibition of Chemokine (IL-8) binding against CXCR2 transfected in HEK 293 cells

Cn1cc(N)cc1C(=O)Nc1ccc(S(=O)(=O)O)c2cc(S(=O)(=O)O)ccc12
inhibition [1]: 6.6% | inhibition [2]: -1% | inhibition [3]: 9.5% | inhibition (CXCR2 (Homo sapiens) [4]): 0.3%

Cn1cc(NC(=O)c2cc(NC(=O)Nc3c[nH]c(C(=O)Nc4cc(C(=O)Nc5ccc(S(=O)(=O)O)c6cccc(S(=O)(=O)O)c56)n(C)c4)c3)c[nH]2)cc1C(=O)Nc1ccc(S(=O)(=O)O)c2cccc(S(=O)(=O)O)c12
inhibition [2]: -3.1% | inhibition (CXCR2 (Homo sapiens) [5]): 5.4% | inhibition [3]: 6.5%
